Results from different studies.
Protocols differ between the studies behind these lines.
Target: Tyrosine-protein kinase receptor TYRO3 (TYRO3, Homo sapiens, UniProt Q06418)

Compound | observed | mode | technique | concentration | endpoint | result
C[C@@]1(Cc2ccc(C#N)cc2)C(=O)N(c2cc(Cl)cc(Cl)c2)c2ncc(C(=O)NC3(c4nc(C5CCC5)no4)CC3)n21 | cell-free assay | – | competition with immobilised ligand | 1 µM | remaining binding | 100%
Cc1ccc(Nc2nccc(N(C)c3ccc4c(C)n(C)nc4c3)n2)cc1S(N)(=O)=O | cell-free assay | – | – | 0.3 µM | inhibition | 26%
CCCOc1ccc(OC)c(F)c1C(=O)c1ccc(C(=O)N[C@@H]2CNC[C@H]2NC(=O)c2ccc3[nH]ncc3c2)cc1 | enzyme activity | inhibitor | – | 10 µM | remaining activity | 51%
C=CC(=O)Nc1cc(Nc2nccc(Nc3cc(Cl)c(F)cc3C(C)(C)O)n2)c(OC)cc1N1CC[C@@H](N(C)C)C1 | enzyme activity | inhibitor | – | 1 µM | inhibition | 5%
CCN(CC)CCNC(=O)c1c(C)[nH]c(/C=C2\C(=O)Nc3ccc(F)cc32)c1C | cell-free assay | – | – | 0.3 µM | inhibition | 72%
Cc1ccc(C(=O)Nc2ccc(CN3CCN(C)CC3)c(C(F)(F)F)c2)cc1C#Cc1cnc2cccnn12 | cell-free assay | – | – | 23.5 nM | remaining signal | 73%
COc1cc2ncnc(Nc3ccc(Oc4ccccc4)cc3C)c2cc1OC | enzyme activity | inhibitor | – | 1 µM | inhibition | 70%
Cc1c[nH]c2nccc(Oc3c(F)cc(Nc4cc(Cl)nc(N)n4)cc3F)c12 | cell-free assay | – | competition with immobilised ligand | 0.1 µM | remaining binding | 100%
CCCS(=O)(=O)Nc1ccc(F)c(C(=O)c2c[nH]c3ncc(-c4ccc(Cl)cc4)cc23)c1F | enzyme activity | inhibitor | – | 1 µM | inhibition | < 10%
COc1cc(Cl)c(C(=O)N[C@@H](CN[C@H]2CC[C@@H](N)CC2)Cc2ccc(C#N)cc2)cc1-c1ccc(CN[C@H](C)c2ccc(C)cc2)o1 | enzyme activity | inhibitor | – | 1 µM | remaining activity | 85%
CC(C)c1ccc(NC(=O)c2cccs2)c(-c2nc3ccccc3[nH]c2=O)c1 | enzyme activity | inhibitor | – | 1 µM | activity vs control | 103%
COCCOc1nc(-c2ccc(Cl)nc2)nc2c1CN(C(=O)c1ncn3ccccc13)CC2 | cell-free assay | – | competition with immobilised ligand | 0.1 µM | remaining binding | 100%
Cc1ccc(C(=O)NCc2ccsc2)cc1C#Cc1cn(C(C)C)c2ncnc(N)c12 | enzyme activity | inhibitor | – | 1 µM | activity vs control | 89%
O=C(Nc1cnn(-c2csc(C(=O)NC3COC3)c2)c1)Nc1c(F)cccc1Cl | enzyme activity | inhibitor | – | 5 µM | remaining activity | 68.4%
Cn1c2c(Cl)c(Cl)ccc2c2cn[nH]c(=O)c21 | thermal stability | – | DSF | 10 µM | ΔTm | 1 °C
CCCOc1ccc([C@H]2[C@H](C(=O)O)[C@@H](c3ccc4c(c3)OCO4)CN2CC(=O)Nc2c(CC)cccc2CC)cc1 | cell-free assay | – | competition with immobilised ligand | 1 µM | remaining binding | 100%
O=C1Nc2ccc(Cl)cc2C1=Cc1cc(Cl)c(O)c(Cl)c1 | cell-free assay | – | – | 0.5 µM | remaining signal | 94.9%
Cc1sc(C(=O)NC2COC2)cc1-n1cc(NC(=O)Nc2c(F)cccc2Cl)cn1 | enzyme activity | inhibitor | – | 10 µM | remaining activity | 98.8%
O=C(O)c1cc(-c2ccc(C3CCNCC3)cc2)c2ccc(-c3ccc(C(F)(F)F)cc3)cc2c1 | cell-free assay | – | competition with immobilised ligand | 1 µM | remaining binding | 100%
Cc1ccc(NC(=O)c2ccc(C)c(C(F)(F)F)c2)cc1C#Cc1nn(C2CCC(O)CC2)c2ncnc(N)c12 (centres unmarked) | cell-free assay | – | – | 10 µM | remaining signal | 2%
CC(C)(C)c1nc(-c2cccc(NS(=O)(=O)c3c(F)cccc3F)c2F)c(-c2ccnc(N)n2)s1 | enzyme activity | inhibitor | radiometric | 1 µM | remaining activity | 90%
CC1CCCN1c1nccc(-c2cnn3ncccc23)n1 (centres unmarked) | binding | – | – | 1 µM | remaining binding | 79%
CCN(CC)c1ccc(C2=NNC(=O)CC2C)cc1[N+](=O)[O-] (centres unmarked) | enzyme activity | inhibitor | – | 10 µM | remaining activity | 95%
CCS(=O)(=O)c1cc2cc(C[C@@](O)(CC(C)(C)c3ccc(F)cc3C(N)=O)C(F)(F)F)[nH]c2cn1 | cell-free assay | – | competition with immobilised ligand | 1 µM | remaining binding | 92%
O=C1NC(=O)c2cc(Nc3ccc(F)cc3)c(Nc3ccc(F)cc3)cc21 | cell-free assay | – | – | 0.5 µM | remaining signal | 94.8%
Cn1cc(Cl)c2c(Oc3c(F)cc(Nc4cc(Cl)nc(N)n4)cc3F)ccnc21 | cell-free assay | – | competition with immobilised ligand | 0.1 µM | remaining binding | 80%
Cn1c2c(c3ccc(Cl)c(Cl)c31)C(C#N)C1(CCNCC1)NC2=O (racemic) | thermal stability | – | DSF | 10 µM | ΔTm | -0.4 °C
CCC(=O)N[C@H]1CC[C@@H](C(=O)N(C)c2ccc(-c3nc4ccccc4o3)cc2)C1 | cell-free assay | – | competition with immobilised ligand | 1 µM | remaining binding | 92%
Cn1c2c(Cl)c(Cl)ccc2c2cc(N)[nH]c(=O)c21 | thermal stability | – | DSF | 10 µM | ΔTm | 1.1 °C
